ChEMBL document CHEMBL3259708, “Thienoquinolines as novel disruptors of the PKCε/RACK2 protein-protein interaction” (J Med Chem, 2014)

Tests used:
[1] = molecular target: T1, Protein kinase C epsilon type (Homo sapiens) (UniProt Q02156); assay: (§1) Inhibition of recombinant PKCepsilon (unknown origin)-MBP-tagged RACK2 interaction after 1 hr by ELISA-based assay relative to untreated control; parameters: residual binding, % of control: concentration or dose not given beside the values; conditions: values are per cent of control
T1 sequence (whole entry): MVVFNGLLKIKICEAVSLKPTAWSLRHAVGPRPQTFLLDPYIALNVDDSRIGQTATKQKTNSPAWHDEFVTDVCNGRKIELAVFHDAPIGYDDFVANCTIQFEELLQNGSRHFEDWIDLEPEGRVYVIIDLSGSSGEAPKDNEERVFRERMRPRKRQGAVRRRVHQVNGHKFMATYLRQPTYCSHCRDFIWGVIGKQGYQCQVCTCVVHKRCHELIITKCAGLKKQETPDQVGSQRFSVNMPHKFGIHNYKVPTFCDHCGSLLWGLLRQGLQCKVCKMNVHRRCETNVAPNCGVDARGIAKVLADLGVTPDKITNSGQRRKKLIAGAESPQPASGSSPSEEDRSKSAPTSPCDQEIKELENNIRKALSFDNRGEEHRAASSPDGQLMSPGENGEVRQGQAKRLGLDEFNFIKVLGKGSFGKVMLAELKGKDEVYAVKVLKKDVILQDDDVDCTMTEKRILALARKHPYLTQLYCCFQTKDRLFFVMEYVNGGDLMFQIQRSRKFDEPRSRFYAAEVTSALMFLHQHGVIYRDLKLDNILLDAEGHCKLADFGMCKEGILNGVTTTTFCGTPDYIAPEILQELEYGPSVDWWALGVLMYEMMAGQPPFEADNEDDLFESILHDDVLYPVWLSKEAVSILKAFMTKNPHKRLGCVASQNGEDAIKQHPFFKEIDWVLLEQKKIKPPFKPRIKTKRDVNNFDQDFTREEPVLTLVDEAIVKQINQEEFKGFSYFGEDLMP
How it was run: (§2)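 ELISA: plates coated with 100 ng recombinant PKCε in 20 mM Tris-HCl/100 mM NaCl pH 7.5 overnight at 4 °C, blocked with 3% BSA; PKCε activated 10 min at 30 °C with 60 μg/mL phosphatidylserine and 100 nM TPA; RACK2-MBP preincubated with agent 30 min, then 500 ng added for 1 h binding; anti-RACK2/HRP detection, ABTS at 420 nm; four experiments, quadruplicates, normalized to control; IC50 via CalcuSyn.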

[2] = molecular target: T2, Protein kinase C epsilon type (Homo sapiens, UniProt Q02156); assay: as §1; how it was run: as §2
T2 sequence (Q02156 whole entry): T1 sequence (whole entry)

| Compound | residual binding, % of control [1] | IC50 [2] |
| --- | --- | --- |
| CC(O)c1cccc(NC(=O)C2Sc3nc4cc5c(cc4cc3C2N)OCCO5)c1 (stereo not drawn) | 102% | – |
| CC(=O)c1ccc(NC(=O)c2sc3nc4cc5c(cc4cc3c2N)OCCO5)cc1 | 22.8% | – |
| CCOC(=O)Cc1csc(NC(=O)c2sc3nc4ccc(OCC)cc4cc3c2N)n1 | 32.4% | – |
| O=C1NC(=O)N(Cc2ccccc2)C(=O)/C1=C\c1ccc2c(c1)OCO2 | – | 28.5 µM |
| CO/N=C(\C)c1cccc(NC(=O)c2sc3nc4cc5c(cc4cc3c2N)OCCO5)c1 | 48.3% | – |
| C/C(=N\OCC(=O)O)c1cccc(NC(=O)c2sc3nc4cc5c(cc4cc3c2N)OCCO5)c1 | 59.3% | – |
| CC(=O)c1cccc(NC(=O)c2cc3cc4cc5c(cc4nc3s2)OCCO5)c1 | 64.9% | – |
| CCOc1ccc2nc3sc(C(=O)Nc4ccc(F)cc4)c(N)c3cc2c1 | 60.5% | – |
| H-EAVSLKPT-OH | – | 1.02 µM |
| CCOc1ccc2nc(NC(=O)c3sc4nc5cc(OC)ccc5cc4c3N)sc2c1 | 37.7% | 25.5 µM |
| C/C(=N\O)c1cccc(NC(=O)c2sc3nc4cc5c(cc4cc3c2N)OCCO5)c1 | 46.2% | – |
| H-EAVSLKPTRRRRRRR-OH | – | 1.02 µM |
